Screening results deposited in PubChem BioAssay by several laboratories.
VIM-2 inh: VIM-2 metallo-beta-lactamase inhibitors, primary screen, biochemical, epi-absorbance readout, Pseudomonas aeruginosa enzyme | purified VIM-2, nitrocefin hydrolysis, epi-absorbance fluorescence | inhibition, % at 5.6 µM | hit rate 0.89% among 290,000 | AID 1527, 2009;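 active means inhibition above the mean of all tested compounds plus 3 SD, cutoff set per screening run, cut at about 7.5% in these data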;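 further: red hydrolysis product quenches plate fluorescence so inhibitors raise well fluorescence; 0% = enzyme with DMSO and 100% = DMSO without enzyme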
p-CIP stab down: p/CIP-EGFP fusion destabilizers, primary screen, fluorescence, F442A cells; Q05BA5; 16 h; decrease of EGFP signal, % at 10 µM; hit rate 0.01% among 290,000; AID 1984, 2009;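 active means EGFP signal decrease of at least 30% at 10 µM or well 3 SD below plate mean, unless failing retest; inactive means the rest, including hits failing retest or dose response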
Target sequence (Q05BA5 1-1403): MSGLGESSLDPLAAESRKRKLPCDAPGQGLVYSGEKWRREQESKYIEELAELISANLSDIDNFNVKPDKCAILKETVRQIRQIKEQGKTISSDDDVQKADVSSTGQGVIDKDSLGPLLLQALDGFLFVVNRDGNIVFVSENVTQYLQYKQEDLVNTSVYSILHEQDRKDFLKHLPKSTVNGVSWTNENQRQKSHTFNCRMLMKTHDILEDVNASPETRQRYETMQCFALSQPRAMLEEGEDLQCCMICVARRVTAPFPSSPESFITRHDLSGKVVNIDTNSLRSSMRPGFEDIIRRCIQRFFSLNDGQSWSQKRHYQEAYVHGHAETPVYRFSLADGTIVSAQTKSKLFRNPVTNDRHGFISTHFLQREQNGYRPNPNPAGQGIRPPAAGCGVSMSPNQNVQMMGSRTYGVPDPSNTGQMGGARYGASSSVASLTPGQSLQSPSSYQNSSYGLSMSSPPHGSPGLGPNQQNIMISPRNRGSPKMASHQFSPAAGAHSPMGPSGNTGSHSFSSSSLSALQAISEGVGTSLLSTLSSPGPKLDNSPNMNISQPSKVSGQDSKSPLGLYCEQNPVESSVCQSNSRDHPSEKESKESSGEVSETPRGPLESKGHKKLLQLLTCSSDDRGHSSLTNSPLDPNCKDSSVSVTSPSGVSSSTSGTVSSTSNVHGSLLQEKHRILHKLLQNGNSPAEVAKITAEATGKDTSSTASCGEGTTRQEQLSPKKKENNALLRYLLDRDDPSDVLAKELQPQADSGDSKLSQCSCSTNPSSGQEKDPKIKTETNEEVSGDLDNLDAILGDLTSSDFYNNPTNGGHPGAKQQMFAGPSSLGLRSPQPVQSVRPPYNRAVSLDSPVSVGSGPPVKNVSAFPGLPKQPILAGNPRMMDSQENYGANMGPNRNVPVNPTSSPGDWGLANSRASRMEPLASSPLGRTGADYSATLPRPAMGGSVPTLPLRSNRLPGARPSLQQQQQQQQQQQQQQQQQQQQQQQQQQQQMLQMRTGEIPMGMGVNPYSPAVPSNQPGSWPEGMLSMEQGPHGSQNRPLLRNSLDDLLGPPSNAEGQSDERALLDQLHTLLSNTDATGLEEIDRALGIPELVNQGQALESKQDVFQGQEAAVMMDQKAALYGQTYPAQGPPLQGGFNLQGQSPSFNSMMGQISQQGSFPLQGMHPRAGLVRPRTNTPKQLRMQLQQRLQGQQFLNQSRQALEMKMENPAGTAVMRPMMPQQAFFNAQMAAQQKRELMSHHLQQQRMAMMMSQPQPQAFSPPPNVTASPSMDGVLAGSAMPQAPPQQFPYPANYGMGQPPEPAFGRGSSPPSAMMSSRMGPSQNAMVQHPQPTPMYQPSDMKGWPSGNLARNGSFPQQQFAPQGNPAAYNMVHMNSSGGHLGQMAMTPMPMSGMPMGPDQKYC
IMP-1 inh: IMP-1 metallo-beta-lactamase inhibitors, primary screen, biochemical, epi-absorbance readout, Pseudomonas aeruginosa enzyme; metallo-beta-lactamase IMP-1 (Pseudomonas aeruginosa); purified IMP-1, nitrocefin hydrolysis, epi-absorbance fluorescence; inhibition, % at 5.6 µM; hit rate 0.45% among 290,000; AID 1556, 2009;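 active means inhibition above the mean plus 3 SD of all compounds in the same screening run, cut at about 4.5% in these data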;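 further: 0% = IMP-1 with DMSO and 100% = DMSO wells lacking enzyme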
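System: purified recombinant IMP-1 beta-lactamase. Medium: Zinc- and detergent-supplemented HEPES buffer, pH 7.1. Compound: one 5.6 µM dose […]. Schedule: 15 min preincubation plus 25 min reaction at 25 °C. Technique: Epi-absorbance fluorescence, 480 nm excitation, 530 nm emission.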
T cell HTS: modulators of CD8 T cell-vesicle binding, primary screen, mouse 2C CD8+ T cells, flow cytometry; AID 2052, 2009; 2C CD8+ T cell-vesicle binding; stronger effect = lower value; hit rate 0.068% among 330,000; response (vesicle binding), % at 7 µM;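 active means response, share of CD8 T cells binding vesicles, and their 90th percentile fluorescence all below set limits, cut at about 80% in these data, passing the limit was not always enough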;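 further: values below 100% mean blocked vesicle binding to the CD8+ T cells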
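incubation = binding step 1.5 h, 37 °C, antibody labelling 20 min, ice | test system = 2C mouse CD8+ T cells | read-out basis = percent CD8+ FL2 mean versus row control | controls = Peptide-free naked vesicles (low) and QL9 vesicles with 0.7% DMSO vehicle (high) | detection = flow cytometry of vesicle-bound cells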
Fh CTSL1 inh: Fasciola hepatica cathepsin L1 inhibitors, primary screen, counter-screen for PFM18AAP inhibitor project, biochemical, QFRET, fluorogenic peptide substrate; hit rate 0.49% among 300,000; recombinant F. hepatica cathepsin L1, Z-Leu-Arg-MCA fluorescence; inhibition, % at 5.96 µM;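 active means inhibition above the mean of all tested compounds plus 3 SD, set per screening campaign, cut at about 17% in these data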;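 further: 0% = plate median of test compound wells and 100% = 1 µM Z-Phe-Ala-diazomethylketone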
SUMO HTRF inh: inhibitors of in vitro SUMOylation cascade, primary screen, biochemical, HTRF, uHTS. inhibition, % at 35 µM. AID 2006, 2009. SUMO-conjugating enzyme UBC9 (Homo sapiens), P63279. hit rate 0.36% among 290,000. HTRF SUMOylation assay, SAE1/SAE2 + UBC9; in the data active means inhibition above about 50%, passing the limit was not always enough
Active calls of the source: *. Most compounds without a hit are left out; they make up all but 1.9% or so of the library.

How did CC(C)N1CC(O)=C(c2nc3ccccc3c(=O)[nH]2)C1=N do in these assays?
VIM-2 inh: 10.2*; p-CIP stab down: 3.9; IMP-1 inh: -4.1; T cell HTS: 185.2; Fh CTSL1 inh: 2.2; SUMO HTRF inh: 11.1

What do the screens show for `CCOC(=O)CN(C(=O)c1snc(C(N)=O)c1N)C(C(=O)NC1CCCCC1)c1ccc(F)cc1` (stereo not given)?
VIM-2 inh: -0.4; p-CIP stab down: -5.4; IMP-1 inh: -2.5; T cell HTS: 425.5; Fh CTSL1 inh: 8.3; SUMO HTRF inh: 11.8

What do the screens show for `O=C(CCl)N(Cc1cc(=O)[nH]c2ccccc12)c1ccccc1`?
VIM-2 inh: -3.7; p-CIP stab down: -8.8; IMP-1 inh: -2.3; T cell HTS: 337.2; Fh CTSL1 inh: 2.8; SUMO HTRF inh: 0.2

How did Cc1ccc2[nH]c(=O)c3cc(C(=O)NCCN4CCN(C)CC4)sc3c2c1 do in these assays?
VIM-2 inh: 11.8*; p-CIP stab down: -1.6; IMP-1 inh: -0.4; T cell HTS: 133.3; Fh CTSL1 inh: -0.8; SUMO HTRF inh: 16.9

How did COC1(NC(=O)c2ccccc2)C(C)=CC(=O)C=C1C do in these assays?
VIM-2 inh: 0.4; p-CIP stab down: 5.4; IMP-1 inh: -1.7; T cell HTS: 117.8; Fh CTSL1 inh: -3.5; SUMO HTRF inh: 9.7

How did Cc1cccc(OCCCC(=O)NC(C)C)c1 do in these assays?
VIM-2 inh: -1.6; p-CIP stab down: -16.4; IMP-1 inh: -3.8; T cell HTS: 476.1; Fh CTSL1 inh: 0.0; SUMO HTRF inh: 5.3

What do the screens show for `O=C(NCCCN1CCOCC1)c1cc2c([nH]c3ccccc32)c(-c2cccc(Br)c2)n1`?
VIM-2 inh: 12.2*; p-CIP stab down: 7.2; IMP-1 inh: -3.2; T cell HTS: 302.2; Fh CTSL1 inh: 0.7; SUMO HTRF inh: 8.5

How did CCOc1ccccc1NC(=S)N1CCN(c2ccccc2F)CC1 do in these assays?
VIM-2 inh: -0.5; p-CIP stab down: 2.7; IMP-1 inh: -3.0; T cell HTS: 877.2; SUMO HTRF inh: 5.4

Results for Cc1[nH]n(-c2ccccc2)c(=O)c1C=Nc1cnc2ccccc2c1 ?
VIM-2 inh: -1.6; p-CIP stab down: -4.5; IMP-1 inh: 0.2; T cell HTS: 102.7; Fh CTSL1 inh: 3.6; SUMO HTRF inh: 16.8

Results for CCCCNC(=O)OC(C)CNC(=O)Oc1cccc(C)c1 (stereo not given) ?
VIM-2 inh: -0.2; p-CIP stab down: -6.2; IMP-1 inh: -2.6; T cell HTS: 256.5; Fh CTSL1 inh: 25.9*; SUMO HTRF inh: 19.4

What do the screens show for `Cc1cc(C)n2cc(CSc3nc4ccccc4s3)nc2n1`?
VIM-2 inh: 10.5*; p-CIP stab down: -7.0; IMP-1 inh: -0.8; T cell HTS: 320.2; Fh CTSL1 inh: -1.9; SUMO HTRF inh: 15.0

How did Cc1cc2n(n1)C(c1ccccc1)CC(c1ccc(Br)cc1)=N2 (stereo not given) do in these assays?
VIM-2 inh: -3.5; p-CIP stab down: 6.3; IMP-1 inh: -3.8; T cell HTS: 796.0; Fh CTSL1 inh: 2.7; SUMO HTRF inh: -1.2

What do the screens show for `CC1CCN(Cc2c(O)ccc3c2O/C(=C\c2ccco2)C3=O)CC1`?
VIM-2 inh: -1.8; p-CIP stab down: -9.1; IMP-1 inh: 0.4; T cell HTS: 447.2; Fh CTSL1 inh: 3.3; SUMO HTRF inh: 42.9

How did O=C(NCCCO)c1c(O)c2cccc3c2n(c1=O)CCC3 do in these assays?
VIM-2 inh: 11.1*; p-CIP stab down: -9.1; IMP-1 inh: -3.0; T cell HTS: 145.2; Fh CTSL1 inh: 0.2; SUMO HTRF inh: 15.7

How did CCCCNC(=O)OCCNC(=O)Oc1cccc(C)c1 do in these assays?
VIM-2 inh: -1.3; p-CIP stab down: -1.8; IMP-1 inh: -0.1; T cell HTS: 183.8; Fh CTSL1 inh: 44.6*; SUMO HTRF inh: 9.0

What do the screens show for `CCOc1cc(/C=N/N=C(\N)c2nonc2N)cc(Br)c1OCc1cccc2ccccc12`?
VIM-2 inh: -3.8; p-CIP stab down: 2.0; IMP-1 inh: -5.1; T cell HTS: 391.6; Fh CTSL1 inh: 1.6; SUMO HTRF inh: 55.6*

Results for Cn1cccc1/C=N/NC(=O)c1sc2cc(Cl)ccc2c1Cl ?
VIM-2 inh: -2.5; p-CIP stab down: -0.2; IMP-1 inh: -2.3; T cell HTS: 318.5; Fh CTSL1 inh: 1.1; SUMO HTRF inh: 56.4*

What do the screens show for `CCC(C)(C)NS(=O)(=O)c1cc(CN2C(=O)c3cccnc3C2=O)ccc1OC`?
VIM-2 inh: -2.3; p-CIP stab down: -16.8; IMP-1 inh: -1.6; T cell HTS: 300.3; Fh CTSL1 inh: 6.8; SUMO HTRF inh: -0.5

Results for COc1cc(-c2nnn(CC(=O)N3CCOCC3)n2)cc(OC)c1OC ?
VIM-2 inh: -1.2; p-CIP stab down: 0.9; IMP-1 inh: -3.1; T cell HTS: 228.8; Fh CTSL1 inh: 29.5*; SUMO HTRF inh: 17.5

What do the screens show for `CN(C)S(=O)(=O)n1cnc([C@@H]2[C@@H]3C(=O)OC[C@@H]3C[C@]23N=CN(Cc2ccccc2)C3=O)c1`?
T cell HTS: 460.8

What do the screens show for `COCCN(C(=O)CCl)C(C(=O)NC1CCCCC1)c1ccccc1C` (stereo not given)?
VIM-2 inh: -5.9; p-CIP stab down: 3.8; IMP-1 inh: -4.2; T cell HTS: 188.5; Fh CTSL1 inh: 27.3*; SUMO HTRF inh: 14.0

What do the screens show for `COc1ccc2c(c1OC)C(=O)OC2`?
VIM-2 inh: 0.3; p-CIP stab down: -13.3; IMP-1 inh: -0.2; T cell HTS: 0.0; Fh CTSL1 inh: -0.5; SUMO HTRF inh: 8.5

Results for Cc1cc(NS(=O)(=O)c2ccc(NC(=O)Cc3cccs3)cc2)no1 ?
VIM-2 inh: -0.6; p-CIP stab down: -4.3; IMP-1 inh: -2.1; Fh CTSL1 inh: -2.4; SUMO HTRF inh: 6.1

How did CSC1=NSC2=NC(=O)/C(=C/c3coc4ccccc4c3=O)C(=N)N12 do in these assays?
VIM-2 inh: -0.2; p-CIP stab down: 2.0; IMP-1 inh: 0.3; T cell HTS: 295.6; Fh CTSL1 inh: 1.8; SUMO HTRF inh: 11.3

What do the screens show for `CCc1ccc(CNc2ccc(O)cc2)cc1`?
VIM-2 inh: -3.4; p-CIP stab down: -13.4; IMP-1 inh: 0.8; T cell HTS: 279.0; Fh CTSL1 inh: 104.9*; SUMO HTRF inh: 33.9

What do the screens show for `O=C(O)C1=C(C(=O)Nc2cccc(C(F)(F)F)c2)CCCC1`?
VIM-2 inh: 5.4; p-CIP stab down: 9.9; IMP-1 inh: 18.2*; T cell HTS: 310.2; Fh CTSL1 inh: 0.8; SUMO HTRF inh: -3.3

Results for CC(C)c1ccc(NC(=O)CN2CCN(C(=O)C3CCCO3)CC2)cc1 (stereo not given) ?
VIM-2 inh: -2.0; p-CIP stab down: -4.7; IMP-1 inh: -1.7; T cell HTS: 163.2; Fh CTSL1 inh: 0.9; SUMO HTRF inh: 5.3
